Measurements: ChEMBL document CHEMBL2176954, “General synthesis of β-alanine-containing spider polyamine toxins and discovery of nephila polyamine toxins 1 and 8 as highly potent inhibitors of ionotropic glutamate receptors” (J Med Chem, 2012)

biological target: Glutamate receptor ionotropic, NMDA 2A (Rattus norvegicus, UniProt P35439+Q00959); assay: Antagonist activity at rat glutamate N1/2A receptor expressed in Xenopus oocytes at membrane potential -60 mV by two-electrode voltage-clamp electrophysiology assay; assay type: functional, cell-based, Oocyte
How it was run: (§1)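 Two-electrode voltage clamp at −60 mV on oocytes expressing the iGlu receptor subtype. Cells first received a maximally effective agonist concentration, then increasing toxin concentrations co-applied with agonist. IC50 values are means from 6 to 12 experiments, reported with 95% confidence intervals.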

Chain of Glutamate receptor ionotropic, NMDA 2A (Q00959 whole entry, one chain of several): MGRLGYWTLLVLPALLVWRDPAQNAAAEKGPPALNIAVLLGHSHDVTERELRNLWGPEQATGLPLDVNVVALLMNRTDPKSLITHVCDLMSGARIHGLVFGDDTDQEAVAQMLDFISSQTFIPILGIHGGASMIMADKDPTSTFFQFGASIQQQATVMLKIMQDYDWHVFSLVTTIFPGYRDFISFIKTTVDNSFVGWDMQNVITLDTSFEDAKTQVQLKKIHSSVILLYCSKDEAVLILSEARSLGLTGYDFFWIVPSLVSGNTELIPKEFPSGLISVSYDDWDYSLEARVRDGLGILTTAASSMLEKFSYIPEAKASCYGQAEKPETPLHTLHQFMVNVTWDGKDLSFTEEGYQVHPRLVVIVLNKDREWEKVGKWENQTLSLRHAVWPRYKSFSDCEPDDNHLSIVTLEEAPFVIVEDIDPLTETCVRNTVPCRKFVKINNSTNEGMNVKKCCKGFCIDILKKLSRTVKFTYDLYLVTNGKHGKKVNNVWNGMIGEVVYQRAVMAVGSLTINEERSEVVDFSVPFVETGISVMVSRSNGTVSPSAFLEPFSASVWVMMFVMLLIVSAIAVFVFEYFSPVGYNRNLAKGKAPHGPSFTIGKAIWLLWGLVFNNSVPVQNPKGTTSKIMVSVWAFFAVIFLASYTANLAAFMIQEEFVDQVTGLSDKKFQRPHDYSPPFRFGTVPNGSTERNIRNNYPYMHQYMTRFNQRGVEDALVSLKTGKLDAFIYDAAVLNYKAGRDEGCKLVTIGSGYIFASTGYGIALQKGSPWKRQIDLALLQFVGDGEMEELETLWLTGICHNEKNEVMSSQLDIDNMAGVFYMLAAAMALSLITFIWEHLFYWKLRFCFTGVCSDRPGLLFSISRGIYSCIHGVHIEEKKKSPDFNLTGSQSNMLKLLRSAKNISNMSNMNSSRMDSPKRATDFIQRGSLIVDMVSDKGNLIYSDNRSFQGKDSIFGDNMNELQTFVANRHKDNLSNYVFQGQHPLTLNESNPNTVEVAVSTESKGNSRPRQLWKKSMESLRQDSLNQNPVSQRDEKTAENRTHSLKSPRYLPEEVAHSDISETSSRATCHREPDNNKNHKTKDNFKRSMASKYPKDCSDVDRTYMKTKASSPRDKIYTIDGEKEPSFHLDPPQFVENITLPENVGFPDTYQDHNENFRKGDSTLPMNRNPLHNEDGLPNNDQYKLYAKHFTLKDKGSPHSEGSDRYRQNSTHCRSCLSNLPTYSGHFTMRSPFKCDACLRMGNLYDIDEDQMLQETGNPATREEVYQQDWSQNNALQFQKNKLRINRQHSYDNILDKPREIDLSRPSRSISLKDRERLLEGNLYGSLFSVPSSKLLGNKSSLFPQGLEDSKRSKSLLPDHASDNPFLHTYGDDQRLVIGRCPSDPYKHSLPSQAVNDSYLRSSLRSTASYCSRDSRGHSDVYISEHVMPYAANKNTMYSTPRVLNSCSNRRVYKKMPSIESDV

Going from `N=C(N)NCCC[C@H](N)C(=O)NCCCNCCCNCCCCCNC(=O)[C@H](CC(N)=O)NC(=O)Cc1ccc(O)cc1O` to `N=C(N)NCCC[C@H](N)C(=O)NCCCCNCCC(=O)NCCCCCNC(=O)[C@H](CC(N)=O)NC(=O)Cc1ccc(O)cc1O` [NEPHILA SPIDER TOXIN 3], the IC50 rises from 177 nM to 5410 nM (31-fold). The first is the more potent here.

Going from `C[C@H](NC(=O)CNC(=O)[C@@H](N)CCCNC(=N)N)C(=O)NCCCCNCCC(=O)NCCCCCNC(=O)[C@H](CC(N)=O)NC(=O)Cc1ccc(O)cc1O` to `NCCCNCCCCNCCC(=O)NCCCCCNC(=O)[C@H](CC(N)=O)NC(=O)Cc1ccc(O)cc1O` [JORO SPIDER TOXIN 3], the IC50 falls from over 10000 nM to 1710 nM.

Compared with `NCCCNCCCCNCCC(=O)NCCCCCNC(=O)[C@H](CC(N)=O)NC(=O)Cc1c[nH]c2ccccc12`, `NCCCNCCCCNCCC(=O)NCCCCCNC(=O)[C@H](CC(N)=O)NC(=O)Cc1c[nH]c2cccc(O)c12` is 9.3-fold higher in IC50: 150 nM for the first, 1390 nM for the second. The first is the more potent here.

biological target: Glutamate receptor 1 (Rattus norvegicus, UniProt P19490); assay: Antagonist activity at rat GluA1 receptor expressed in Xenopus oocytes at membrane potential -60 mV by two-electrode voltage-clamp electrophysiology assay; assay type: functional, cell-based, Oocyte; how it was run: as §1
Sequence (P19490 whole entry): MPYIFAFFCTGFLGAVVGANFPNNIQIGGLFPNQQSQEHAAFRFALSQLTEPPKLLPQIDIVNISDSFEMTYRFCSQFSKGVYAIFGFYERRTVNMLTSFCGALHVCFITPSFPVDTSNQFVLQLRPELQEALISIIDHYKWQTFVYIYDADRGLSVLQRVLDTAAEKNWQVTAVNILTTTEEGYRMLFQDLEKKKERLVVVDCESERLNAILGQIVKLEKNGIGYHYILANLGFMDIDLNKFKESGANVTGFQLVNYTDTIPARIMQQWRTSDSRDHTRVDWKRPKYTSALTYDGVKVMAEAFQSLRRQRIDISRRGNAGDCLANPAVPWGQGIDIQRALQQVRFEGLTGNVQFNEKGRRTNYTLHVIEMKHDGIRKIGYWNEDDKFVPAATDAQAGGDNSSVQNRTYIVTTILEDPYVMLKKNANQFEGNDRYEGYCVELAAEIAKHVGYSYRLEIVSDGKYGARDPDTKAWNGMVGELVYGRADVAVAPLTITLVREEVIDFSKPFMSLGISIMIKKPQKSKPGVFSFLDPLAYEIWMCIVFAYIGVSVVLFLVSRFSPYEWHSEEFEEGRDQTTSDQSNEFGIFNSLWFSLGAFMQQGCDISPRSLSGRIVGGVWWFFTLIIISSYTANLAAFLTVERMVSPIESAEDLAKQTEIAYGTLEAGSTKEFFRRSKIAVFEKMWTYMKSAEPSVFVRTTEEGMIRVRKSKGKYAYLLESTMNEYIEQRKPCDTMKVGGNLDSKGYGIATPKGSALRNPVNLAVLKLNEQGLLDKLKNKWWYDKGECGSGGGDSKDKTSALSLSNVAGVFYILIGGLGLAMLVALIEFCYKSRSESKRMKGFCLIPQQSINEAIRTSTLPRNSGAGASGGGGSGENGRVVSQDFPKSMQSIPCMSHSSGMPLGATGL

`N=C(N)NCCC[C@H](N)C(=O)NCCCNCCCNCCCCCNC(=O)[C@H](CC(N)=O)NC(=O)Cc1ccc(O)cc1O` and `N=C(N)NCCC[C@H](N)C(=O)NCCCCNCCC(=O)NCCCCCNC(=O)[C@H](CC(N)=O)NC(=O)Cc1ccc(O)cc1O` [NEPHILA SPIDER TOXIN 3] are within 1.5-fold of each other in IC50: 135 nM for the first, 137 nM for the second.

Compared with `C[C@H](NC(=O)CNC(=O)[C@@H](N)CCCNC(=N)N)C(=O)NCCCCNCCC(=O)NCCCCCNC(=O)[C@H](CC(N)=O)NC(=O)Cc1ccc(O)cc1O`, `NCCCNCCCCNCCC(=O)NCCCCCNC(=O)[C@H](CC(N)=O)NC(=O)Cc1ccc(O)cc1O` [JORO SPIDER TOXIN 3] is 17-fold lower in IC50: 1080 nM for the first, 65 nM for the second.

Compared with `NCCCNCCCCNCCC(=O)NCCCCCNC(=O)[C@H](CC(N)=O)NC(=O)Cc1c[nH]c2ccccc12`, `NCCCNCCCCNCCC(=O)NCCCCCNC(=O)[C@H](CC(N)=O)NC(=O)Cc1c[nH]c2cccc(O)c12` is 1.9-fold higher in IC50: 27 nM for the first, 51 nM for the second. The first is the more potent here.

biological target: T1, Glutamate receptor ionotropic, kainate 1 (Rattus norvegicus, UniProt P22756); assay: Antagonist activity at rat GluK1 receptor expressed in Xenopus oocytes at membrane potential -60 mV by two-electrode voltage-clamp electrophysiology assay; assay type: functional, cell-based, Oocyte; how it was run: as §1
T1 sequence (P22756 whole entry): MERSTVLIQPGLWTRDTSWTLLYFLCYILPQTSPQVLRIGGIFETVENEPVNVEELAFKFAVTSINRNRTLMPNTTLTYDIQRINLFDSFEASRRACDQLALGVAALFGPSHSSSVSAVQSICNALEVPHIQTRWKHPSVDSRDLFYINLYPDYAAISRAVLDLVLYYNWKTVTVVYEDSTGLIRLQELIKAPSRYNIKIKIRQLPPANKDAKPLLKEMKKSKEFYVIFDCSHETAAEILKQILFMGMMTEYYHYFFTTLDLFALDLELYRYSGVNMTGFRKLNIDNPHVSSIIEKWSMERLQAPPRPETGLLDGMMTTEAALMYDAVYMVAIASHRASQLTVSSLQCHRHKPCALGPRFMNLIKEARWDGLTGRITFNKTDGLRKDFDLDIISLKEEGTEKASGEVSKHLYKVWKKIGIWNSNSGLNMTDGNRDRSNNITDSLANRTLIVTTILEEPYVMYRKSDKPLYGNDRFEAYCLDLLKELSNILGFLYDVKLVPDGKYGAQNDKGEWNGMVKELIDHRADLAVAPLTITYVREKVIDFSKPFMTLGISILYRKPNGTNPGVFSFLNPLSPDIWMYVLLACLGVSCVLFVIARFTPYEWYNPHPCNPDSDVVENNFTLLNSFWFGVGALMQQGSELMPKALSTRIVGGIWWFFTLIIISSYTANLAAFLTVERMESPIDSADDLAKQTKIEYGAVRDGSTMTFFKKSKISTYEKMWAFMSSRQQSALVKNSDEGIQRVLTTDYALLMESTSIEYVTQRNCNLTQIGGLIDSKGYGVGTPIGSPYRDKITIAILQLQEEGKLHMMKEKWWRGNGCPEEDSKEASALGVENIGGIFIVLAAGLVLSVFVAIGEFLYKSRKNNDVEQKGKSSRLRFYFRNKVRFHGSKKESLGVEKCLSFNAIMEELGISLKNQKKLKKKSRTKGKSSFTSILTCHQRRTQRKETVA

Compared with `C[C@H](NC(=O)CNC(=O)[C@@H](N)CCCNC(=N)N)C(=O)NCCCCNCCC(=O)NCCCCCNC(=O)[C@H](CC(N)=O)NC(=O)Cc1ccc(O)cc1O`, `N=C(N)NCCC[C@H](N)C(=O)NCCCCNCCC(=O)NCCCCCNC(=O)[C@H](CC(N)=O)NC(=O)Cc1ccc(O)cc1O` [NEPHILA SPIDER TOXIN 3] is 16-fold lower in IC50: 2580 nM for the first, 164 nM for the second.

First: NCCCNCCCCNCCC(=O)NCCCCCNC(=O)[C@H](CC(N)=O)NC(=O)Cc1c[nH]c2ccccc12
Second: NCCCNCCCCNCCC(=O)NCCCCCNC(=O)[C@H](CC(N)=O)NC(=O)Cc1c[nH]c2cccc(O)c12
The IC50 of the first is 2.5-fold higher: 0.82 nM for the first, 0.33 nM for the second. The second is the more potent here.

Work on `NCCCNCCCCNCCC(=O)NCCCCCNC(=O)[C@H](CC(N)=O)NC(=O)Cc1ccc(O)cc1O` [JORO SPIDER TOXIN 3] yielded an IC50 of 19 nM.

biological target: T1, Glutamate receptor ionotropic, kainate 1; assay: Antagonist activity at rat GluK1 receptor expressed in Xenopus oocytes by two-electrode voltage-clamp at membrane potential -60 to -80 mV electrophysiology assay; assay type: functional, cell-based, Oocyte
How it was run: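 GluK1-expressing oocytes were clamped by two-electrode voltage clamp and given a maximally effective agonist concentration, then increasing toxin concentrations plus agonist. IC50 was determined at −60 mV and at −80 mV to assess voltage dependence of block. Values at −60 mV are means of 6 to 12 experiments.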

`NCCCNCCCCNCCC(=O)NCCCCCNC(=O)[C@H](CC(N)=O)NC(=O)Cc1c[nH]c2ccccc12` and `NCCCNCCCCNCCC(=O)NCCCCCNC(=O)[C@H](CC(N)=O)NC(=O)Cc1c[nH]c2cccc(O)c12` are within 1.5-fold of each other in IC50: 0.28 nM for the first, 0.19 nM for the second.
